In test [1] the target is T1, Peroxisome proliferator-activated receptor gamma (Homo sapiens) (UniProt P37231).
T1 sequence (whole entry): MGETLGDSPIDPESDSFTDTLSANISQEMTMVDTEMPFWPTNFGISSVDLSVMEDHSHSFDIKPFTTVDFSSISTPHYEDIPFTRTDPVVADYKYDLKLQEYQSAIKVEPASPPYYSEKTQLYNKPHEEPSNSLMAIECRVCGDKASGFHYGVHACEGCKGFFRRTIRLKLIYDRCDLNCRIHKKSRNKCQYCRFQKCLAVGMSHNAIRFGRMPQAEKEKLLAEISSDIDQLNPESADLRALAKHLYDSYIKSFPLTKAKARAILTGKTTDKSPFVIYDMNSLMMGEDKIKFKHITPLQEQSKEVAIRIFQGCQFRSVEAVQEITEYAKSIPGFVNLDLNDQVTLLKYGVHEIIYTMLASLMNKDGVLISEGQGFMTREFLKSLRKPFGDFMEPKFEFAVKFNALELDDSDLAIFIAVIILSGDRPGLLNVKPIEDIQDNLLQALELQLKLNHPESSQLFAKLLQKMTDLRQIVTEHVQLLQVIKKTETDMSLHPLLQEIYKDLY
Briefly: Transactivation of human PPARgamma expressed in human MCF7 cells harboring pPPRE3-tk-luc reporter at 10 uM after 24 hrs by luciferase reporter gene assay relative to control. It counts as cell-based. The method, boiled down:
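MCF-7 cells transfected with a pPPRE3tk-luc reporter are exposed to compound (10μM) for 24 h. Luciferase activity is normalized to β-Gal activity and expressed as fold induction over a solvent control set to 1. Three independent experiments are run, each with duplicate transfections. Values are mean ± s.e.m.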

Test [2] is filed under the species Rattus norvegicus. Nature of the test: Blocking activity at AT1 receptor in rat aortic vascular smooth muscle cells assessed as inhibition of angiotensin-2-induced calcium flux at 10 uM preincubated for 20 mins followed by angiotensin-2 addition by Fura-2-AM dye based scanning fluorometric method relative to control. In a few lines:
(§1)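 Rat aortic smooth muscle cells. Angiotensin II-mediated intracellular calcium release is followed by fluorescence. A first screen is run at a single concentration. Compounds that pass are retested at various concentrations to derive IC50, with losartan tested in each experiment. Values are expressed as the ratio of the compound's IC50 to losartan's IC50.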
For orientation: A change in cytosolic calcium serves as a functional read-out for many receptors and channels.

The test system of test [3] is Rattus norvegicus. Nature of the test: Antihypertensive activity in angiotensin 2-induced Wistar rat hypertensive model assessed as reduction in angiotensin 2-induced mean arterial pressure at 6 x 10^-5mol/kg, iv. It counts as functional, organism-based. The method, boiled down: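 Adult male Wistar rats; angiotensin II given as i.v. bolus at 10-10 mol/kg, with no pretreatment or after i.v. pretreatment at 6.10−5 mol/kg. Read-out is the change in mean arterial pressure in mm Hg, reported as mean ± sem.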

For test [4], the species on record is Rattus norvegicus. Briefly: Ratio of test compound IC50 to losartan IC50 for bocking activity at AT1 receptor in rat aortic vascular smooth muscle cells assessed as inhibition of angiotensin-2-induced calcium flux. The method, boiled down:
as §1

23 compounds from ChEMBL document CHEMBL4270651, “Synthesis and evaluation of new designed multiple ligands directed towards both peroxisome proliferator-activated receptor-γ and angiotensin II type 1 receptor” (Eur J Med Chem, 2018) can be followed below.

By inhibition is commonly meant the share of the control response that was lost under treatment.

Activity calls are given as the source filed them. The calls are words filed in the database; no cut-off is given here.

Turning to `CCCc1nc2c(C)cc(-c3nc4ccccc4n3C)cc2n1Cc1ccc(-c2ccccc2C(=O)O)cc1`, in test [1], the outcome was Active.
On to `CCCCc1nc(Cl)c(CO)n1Cc1ccc(-c2ccccc2-c2nnn[nH]2)cc1`, for which the inhibition in test [2] was determined as 78%. Further, the result in test [3] was Active. For the same compound, the outcome in test [1] was inactive.
In the case of `CCCCCS(=O)(=O)NC(=O)/C=C/c1c(Cl)nc(CCCC)n1Cc1ccc(-c2ccccc2-c2nn[nH]n2)cc1`, the Ratio IC50 in test [4] came out at 11.1. In addition, in test [2], the inhibition is > 50%. Further, the result in test [1] was Active.
As for `CCCCc1ncc(CCCOc2ccc(CC3SC(=O)NC3=O)cc2)n1Cc1ccc(-c2ccccc2-c2nn[nH]n2)cc1` (configuration not stated), in test [4], the Ratio IC50 was found to be 1.1. The inhibition in test [2] is > 50%. Besides, the outcome in test [1] was inactive.
Consider `CCCCc1nc(Cl)c(COc2ccc(CC3SC(=O)NC3=O)cc2)n1Cc1ccc(-c2ccccc2-c2nn[nH]n2)cc1` (configuration not stated), for which the Ratio IC50 in test [4] was determined as 6.3. In addition, the inhibition in test [2] is > 50%. Also, the result in test [3] was Active. In addition, the outcome in test [1] was inactive.
Consider `COC(=O)c1ccccc1N[C@@H](Cc1ccc(OCC2(C)CCc3c(C)c(OCc4ccc(-c5ccccc5C(=O)O)cc4)c(C)c(C)c3O2)cc1)C(=O)O` (some centres not stated), for which, in test [2], the inhibition result was “inactive”. Further, in test [1], the result was Active.
On to `CCCCc1nc(Cl)c(CCCOc2ccc(CC3SC(=O)NC3=O)cc2)n1Cc1ccc(-c2ccccc2-c2nn[nH]n2)cc1` (configuration not stated), for which the Ratio IC50 in test [4] turned out to be 0.4. Moreover, in test [2], the inhibition was > 50%. The outcome in test [1] was inactive.
Consider `O=C1NC(=O)C(Cc2ccc(OCCc3cn(Cc4ccc(-c5ccccc5C(=O)O)cc4)nn3)cc2)S1` (configuration not stated), for which the inhibition result in test [2] is “inactive”. In test [1], the result was inactive.
For `Cc1c(C)c2c(c(C)c1OCc1ccc(-c3ccccc3C(=O)O)cc1)CCC(C)(COc1ccc(CC3SC(=O)NC3=O)cc1)O2` (configuration not stated), the inhibition result in test [2] is “inactive”. Also, the result in test [1] was Active.
For `O=C1NC(=O)C(Cc2ccc(OCc3cn(Cc4ccc(-c5ccccc5C(=O)O)cc4)nn3)cc2)S1` (configuration not stated), in that order: “inactive” and “inactive”.
With `CCCCc1c(COc2ccc(CC3SC(=O)NC3=O)cc2)nnn1Cc1ccc(-c2ccccc2C(=O)O)cc1` (configuration not stated), the inhibition entry in test [2] is “inactive”. In test [1], the result was Active.
In the case of `CCCCc1nc(CCCOc2ccc(CC3SC(=O)NC3=O)cc2)cn1Cc1ccc(-c2ccccc2C(=O)O)cc1` (configuration not stated), in test [4], the Ratio IC50 turned out to be 16.2. In test [2], the inhibition was > 50%. For the same compound, in test [1], the outcome was Active.
Take `CC(C)(C)OC(=O)c1ccccc1-c1ccc(Cn2cc(CCOc3ccc(CC4SC(=O)NC4=O)cc3)nn2)cc1` (configuration not stated): the outcome in test [1] was Active.
With `O=C1NC(=O)C(Cc2ccc(OCc3cn(Cc4ccc(-c5ccccc5C(=O)O)cc4)cn3)cc2)S1` (configuration not stated), the Ratio IC50 in test [4] worked out at 3.4. In addition, the inhibition in test [2] was > 50%. For the same compound, the result in test [1] was inactive.
Take `CCCCc1nc(Cl)c(/C=C/C(=O)Oc2ccc(CC3SC(=O)NC3=O)cc2)n1Cc1ccc(-c2ccccc2-c2nn[nH]n2)cc1` (configuration not stated): in test [4], the Ratio IC50 came out at 3.2. In test [2], the inhibition was > 50%. Further, in test [1], the outcome was Active.
With `CCCCc1nc(Cl)c(COc2ccc(/C=C3\SC(=O)NC3=O)cc2)n1Cc1ccc(-c2ccccc2-c2nn[nH]n2)cc1`, in test [2], the inhibition was < 50%. In test [1], the result was inactive.
Turning to `CCCCCCCCCCCCOCc1c(Cl)nc(CCCC)n1Cc1ccc(-c2ccccc2-c2nn[nH]n2)cc1`, the Ratio IC50 in test [4] was 43.2. In addition, the inhibition in test [2] is > 50%. In addition, the outcome in test [1] was Active.
With `Cc1c(C)c2c(c(C)c1OCc1ccc(-c3ccccc3C(=O)O)cc1)CCC(C)(COc1ccc(/C=C3\SC(=O)NC3=O)cc1)O2` (configuration not stated), in test [1], the result was Active.
For the compound `CCCCc1nc(COc2ccc(CC3SC(=O)NC3=O)cc2)cn1Cc1ccc(-c2ccccc2C(=O)O)cc1` (configuration not stated), in test [4], the Ratio IC50 was found to be 5. The inhibition in test [2] was > 50%. The result in test [1] was Active.
For the compound `Cc1c(C)c2c(c(C)c1OCc1ccc(-c3ccccc3C(=O)OC(C)(C)C)cc1)CCC(C)(COc1ccc(/C=C3\SC(=O)NC3=O)cc1)O2` (configuration not stated), in test [1], the outcome was Active.
`COC(=O)c1ccccc1N[C@@H](Cc1ccc(OCC2(C)CCc3c(C)c(O)c(C)c(C)c3O2)cc1)C(=O)O` (some centres not stated): the outcome in test [1] was Active.
On the same count and under the same terms, for `CC(C)(C)OC(=O)c1ccccc1-c1ccc(Cn2cc(COc3ccc(CC4SC(=O)NC4=O)cc3)nn2)cc1` (configuration not stated) the value was “Active”.
Regarding `CCCCc1nc(Cl)c(/C=C/C(=O)Oc2ccc(C[C@H](Nc3ccccc3C(=O)OC)C(=O)O)cc2)n1Cc1ccc(-c2ccccc2-c2nn[nH]n2)cc1`, the Ratio IC50 in test [4] came to 3.8. In addition, the inhibition in test [2] was > 50%. In test [1], the outcome was Active.
